PubChem BioAssay AID588761 (Johns Hopkins Ion Channel Center, 2011)
The source made the active and inactive calls.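 Rule for the calls: active = peak block of the KCNQ2 potassium channel above 30% at any tested dose, with a fitted dose response curve; inactive = no channel block at any dose, or no curve.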

target: Potassium voltage-gated channel subfamily KQT member 2 (Rattus norvegicus) (UniProt O88943); test: rat KCNQ2 channel inhibition, SAR follow-up, selectivity assay for KCNK9 inhibitor project, cell-based, FluxOR thallium flux, CRC (AID 588761); details: KCNQ2-expressing cells; series mostly up to 30 µM; fluorescence ratio, lower = inhibition: at the top concentration
Sequence (O88943 whole entry, looked up): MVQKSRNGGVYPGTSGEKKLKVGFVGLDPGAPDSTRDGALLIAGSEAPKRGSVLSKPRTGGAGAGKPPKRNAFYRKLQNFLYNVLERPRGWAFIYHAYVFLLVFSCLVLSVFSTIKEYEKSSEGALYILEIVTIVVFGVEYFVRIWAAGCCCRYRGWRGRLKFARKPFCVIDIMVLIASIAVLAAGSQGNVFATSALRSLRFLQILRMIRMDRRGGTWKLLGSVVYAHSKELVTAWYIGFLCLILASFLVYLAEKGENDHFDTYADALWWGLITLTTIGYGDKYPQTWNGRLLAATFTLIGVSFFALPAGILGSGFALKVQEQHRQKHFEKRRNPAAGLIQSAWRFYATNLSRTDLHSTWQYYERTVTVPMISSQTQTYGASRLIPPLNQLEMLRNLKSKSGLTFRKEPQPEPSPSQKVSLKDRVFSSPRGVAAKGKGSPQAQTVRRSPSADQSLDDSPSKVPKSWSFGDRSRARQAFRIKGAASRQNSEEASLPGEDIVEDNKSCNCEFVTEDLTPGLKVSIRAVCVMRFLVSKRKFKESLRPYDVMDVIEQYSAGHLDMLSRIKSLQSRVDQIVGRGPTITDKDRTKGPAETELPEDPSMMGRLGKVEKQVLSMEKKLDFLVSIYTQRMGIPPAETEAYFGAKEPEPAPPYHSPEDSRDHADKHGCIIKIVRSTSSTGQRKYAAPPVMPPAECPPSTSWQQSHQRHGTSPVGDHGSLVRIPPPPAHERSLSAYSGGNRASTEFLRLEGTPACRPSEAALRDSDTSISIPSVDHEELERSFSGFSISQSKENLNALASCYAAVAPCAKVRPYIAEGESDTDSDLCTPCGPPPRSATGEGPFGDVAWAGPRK
Outline: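 System: KCNQ2-expressing CHO cells; reagent: Tl+/K+ stimulus (5x stock 7 mM Tl2SO4, 25 mM K2SO4); dosing: compound concentration-response series; incubation: dye 90 min RT, compound 20 min RT; measured by: FluxOR thallium flux, kinetic imaging, 10 s baseline, 110 s post-stimulus; benchmarks: XE-991 control; replicates: at least duplicate runs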

Fluorescence ratio, lower = inhibition, inactive:
Cc1cccc(NC(=O)c2ccccc2NC(=O)c2ccccc2)c1 0.206
Cc1cccc(C(=O)Nc2ccc(C(=O)Nc3ccccc3)cc2)c1 0.198
Cc1cccc(NC(=O)c2cccc(NC(=O)c3ccccc3)c2)c1 0.187
Cc1cccc(C(=O)Nc2ccccc2C(=O)Nc2ccccc2)c1 0.171
Cc1cccc(C(=O)Nc2cccc(C(=O)Nc3ccccc3)c2)c1 0.18
